Here are results for five compounds from publication PMC4489158 (Biochemistry, 2009).

Data set [1] has as its system γ-secretase cleavage of APLP1 (APLP1 ICD production). Briefly: ICD in vitro generation. Format: biochemical, human. The following applies: for effect on ICD production from APLP1: tested between 100 and 500 µM.
The target of data set [2] is γ-secretase cleavage of APLP2 (APLP2 ICD production) (Cricetulus griseus, UniProt A0A061HTR1+A0A061IL97+A0A8C2QG42+G3HNF2). Put plainly: ICD in vitro generation. Format: biochemical, human. To be noted: for effect on ICD production from APLP2: tested between 100 and 500 µM.
Data set [3] has as its system γ-secretase processing of APLP1 (APLP1 CTFs). Put plainly: CTF accumulation in intact CHO cells expressing APLP1-His. The following applies: overnight (14 h). Format: cell-based, Chinese hamster. An outline of the steps:
(§1)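 CHO cells stably expressing full-length human His-tagged APP or APLP1 (zeocin selection) were grown to confluence in six-well plates, then treated overnight (~14 h) with test compound or vehicle. Cells were lysed in NP-40 buffer with protease inhibitors. Equal protein (BCA) was immunoblotted with TetraHis antibody and ECL. CTF bands were quantified as fold over vehicle, with at least three measurements, and significance was assessed by two-way ANOVA.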

Data set [4] has as its target γ-secretase cleavage of APP (APP ICD production) (Cricetulus griseus, UniProt A0A061HTR1+A0A061IL97+A0A8C2QG42+G3HNF2). Put plainly: ICD in vitro generation. Format: biochemical, human. To be noted: for concentration at which APP ICD production is decreased: microsomes; for effect on ICD production from APP: tested between 100 and 500 µM.
In data set [5] the test system is γ-secretase processing of APP (APP CTFs). Briefly: CTF accumulation in intact CHO cells expressing APP-His. Format: cell-based, Chinese hamster. The following applies: overnight (14 h). An outline of the steps:
as §1

The conditions of data set [6]: cited from earlier work.
The test system of data set [7] is γ-secretase (Aβ42, Aβ38, Aβ40 production). The following applies: cited from earlier work.

On to `C[C@H](NC(=O)Cc1cc(F)cc(F)c1)C(=O)NC(C(=O)OC(C)(C)C)c1ccccc1` (stereo partly drawn) [DAPT, N-[N-(3,5-difluoro-phenacetyl)-l-alanyl]-S-phenylglycine tert-butyl ester], for which the IC50 in data set [1] (read-out: IC50 of γ-secretase processing of APLP1 (ICD production)) stood at 95.7 nM.
Take `CC(C(=O)O)c1cccc(Oc2cc(Cl)cc(Cl)c2)c1` (centres unmarked) [FT-9, 2-[3-(3,5-dichlorophenoxy)phenyl]propanoic acid]: the “reduction of APLP1 ICDs” value in data set [1] (500 µM, highest concentration tested) is reported as ~ 38%. Also, the “concentration at which APLP1 ICD production is decreased” value in data set [1] (microsomes) was no less than 100 µM. Further, the “concentration at which APLP2 ICD production is decreased” value in data set [2] (microsomes) is no less than 100 µM. Also, the inhibition at 500 µM in data set [2] (read-out: reduction of APLP2 ICDs) was 70 to 75%. Also, in data set [3], the “concentration causing significant accumulation of APLP1 CTFs” value was no less than 20 µM and the “concentration required to cause a 2-fold increase in APLP1 CTFs” value is reported as 25.7 ± 8.9 µM. In addition, the “concentration at which APP ICD production is decreased” value in data set [4] is reported as no less than 100 µM. In addition, the inhibition at 500 µM in data set [4] (read-out: reduction of APP ICDs) fell in the range of 70 to 75%. For the same compound, in data set [5], the “concentration causing accumulation of APP CTFs” value was no less than 5 µM and the “concentration required to cause a 2-fold increase in APP CTFs” value was determined as 3.4 ± 0.4 µM.
On to `C[C@@H](C(=O)O)c1ccc(-c2ccccc2)c(F)c1` [R-flurbiprofen, 2-(3-fluoro-4-phenylphenyl)propanoate], for which the “effect on ICD production from APLP1” value in data set [1] is given as “unaffected”. The “effect on ICD production from APLP2” value in data set [2] is reported as “weak inhibitory effect”. In addition, the brain penetrance result in data set [6] was “poor”. For the same compound, in data set [7], the “effect on Aβ38 levels” value was “increase” and the “effect on Aβ42 levels” value is recorded as “reducing”. In data set [4], the “concentration at which APP ICD production is decreased” value is listed as no less than 400 µM and the “effect on ICD production from APP” value is given as “weakly inhibited”.
Consider `C[C@H](NC(=O)Cc1cc(F)cc(F)c1)C(=O)N[C@H]1N=C(c2ccccc2)c2ccccc2N(C)C1=O` [compound E, (2S)-2-{[(3,5-Difluorophenyl)acetyl]amino}-N-[(3S)-1-methyl-2-oxo-5-phenyl-2,3-dihydro-1H-1,4-benzodia-zepin-3-yl]propanamide], for which the “concentration needed for a 2-fold increase in CTF band signal, APLP1” value in data set [3] is 0.24 ± 0.22 nM. Further, the “concentration needed for a 2-fold increase in CTF band signal, APP” value in data set [5] was 0.27 ± 0.01 nM.
On to “propan-2-yl 2-[4-(4-chlorobenzoyl)phenoxy]-2-ethylpropanoate [fenofibrate]”, for which the “effect on ICD production from APLP1” value in data set [1] is listed as “unaffected”. Also, the “effect on ICD production from APLP2” value in data set [2] is reported as “unaffected”. In data set [7], the “effect on level of production of Aβ38” value is “reduces”, the “effect on level of production of Aβ42” value is “increases” and the “effect on levels of Aβ40” value is “almost unchanged”. Also, in data set [4], the “effect on ICD production from APP” value is “unaffected”.
